Source: ChEMBL document CHEMBL4334446, “Evaluating the effects of fluorine on biological properties and metabolic stability of some antitubulin 3-substituted 7-phenyl-pyrroloquinolinones” (Eur J Med Chem, 2019)
Blank lines part the entries; values can stand above or below the molecule they belong to.

Columns and labels:
[1] = Growth inhibition of human DND41 cells incubated for 72 hrs by MTT assay; format: functional; settings: DND41, 72 h
Method in brief: (§1)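 Leukemia lines were grown in RPMI-1640; the CEM^Vbl-100 medium also contained 100 ng/mL vinblastine. Cells were seeded at 8 × 10³ per well and left 18 h at 37 °C, 5% CO2. Medium was then replaced with fresh medium holding graded compound concentrations (DMSO stocks), in triplicate, for 72 h. Viability was read by MTT, and GI50 = concentration inhibiting proliferation 50%.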

Jurkat = experiment: Growth inhibition of human Jurkat cells incubated for 72 hrs by MTT assay; format: functional; method in brief: as §1
HL-60 = experiment: Growth inhibition of human HL60 cells incubated for 72 hrs by MTT assay; format: functional; settings: HL-60, 72 h; method in brief: as §1
RS4-11 = experiment: Growth inhibition of human RS4:11 cells incubated for 72 hrs by MTT assay; format: functional; settings: RS4-11, 72 h; method in brief: as §1
MCF7 = experiment: Growth inhibition of human MCF7 cells incubated for 72 hrs by MTT assay; format: functional; settings: MCF7, 72 h
MDA-MB-231 = experiment: Growth inhibition of human MDA-MB-231 cells incubated for 72 hrs by MTT assay; format: functional; settings: MDA-MB-231, 72 h
MDA-MB-468 = experiment: Growth inhibition of human MDA-MB-468 cells incubated for 72 hrs by MTT assay; format: functional; settings: MDA-MB-468, 72 h
HeLa = experiment: Growth inhibition of human HeLa cells incubated for 72 hrs by MTT assay; format: functional
HT-29 = experiment: Growth inhibition of human HT-29 cells incubated for 72 hrs by MTT assay; format: functional; settings: HT-29, 72 h
[2] = Growth inhibition of human PBL cells incubated for 72 hrs by MTT assay; format: cell-based; settings: PBL cells (peripheral blood lymphocytes)
Method in brief: (§2)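 PBL from healthy donors were isolated on a Lymphoprep gradient, held overnight in RPMI-1640 with 10% FBS, and the non-adherent cells resuspended at 5 × 10^5 cells/mL. Proliferating cultures got 2.5 µg/mL PHA; resting cultures got none. Compound was added at several concentrations for 72 h and viability read by MTT. GI50 reported as mean ± SEM of three experiments.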

[3] = Growth inhibition of PHA-stimulated human PBL cells incubated for 72 hrs by MTT assay; format: cell-based; settings: PHA-stimulated PBL cells (peripheral blood lymphocytes); method in brief: as §2
CCRF-CEM = experiment: Growth inhibition of human CEM cells incubated for 72 hrs by MTT assay; format: functional; method in brief: as §1
[4] = Growth inhibition of multidrug-resistant human CEM/VBL100 cells incubated for 72 hrs by MTT assay; format: functional; settings: CEM/VBL100, 72 h; method in brief: as §1
Tubulin = Tubulin (Bos taurus, UniProt Q6B856+Q862L2+Q862F3); experiment: Inhibition of bovine brain tubulin polymerization preincubated for 15 mins followed by GTP addition and measured for 20 mins by turbidimetry-based spectrophotometric method
Method in brief: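 Bovine brain tubulin (10 µM) was preincubated with varying compound concentrations in 0.8 M monosodium glutamate, pH 6.6, for 15 min at 30 °C, then cooled to 0 °C. GTP was added to 0.4 mM final and the mix warmed to 30 °C. Turbidity was followed at 350 nm. IC50 = concentration inhibiting extent of assembly 50% after 20 min.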

Tubulin (Bos taurus) = Tubulin (Bos taurus) (UniProt Q6B856+Q862L2+Q862F3); experiment: Inhibition of [3H]colchicine binding to bovine brain tubulin at 5 uM relative to control
Method in brief: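 Bovine brain tubulin at 1 µM was incubated with 5 µM [3H]colchicine and the test compound at 5 µM. Inhibition of colchicine binding was measured relative to a control.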

B16-BL6 [5] = experiment: Growth inhibition of mouse B16-BL6 cells incubated for 72 hrs by MTT assay; format: functional; settings: B16-BL6, 72 h
B16-BL6 [6] = experiment: Antitumour activity against mouse B16-BL6 cells allografted in C57BL/6 mouse assessed as reduction in tumor mass at 7.5 mg/kg, ip administrated every other day relative to control; format: functional
Method in brief: (§3)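 Male C57BL/6 mice (six weeks old) got 2.5×10^5 BL6-B16 murine melanoma cells s.c. in the dorsolateral flank, in PBS. Once tumors were measurable (about 100 mm³), mice were randomized and given drug i.p. every other day in 50 µL DMSO. Vehicle (DMSO) group served as control. Tumor volume = (D × d²)/2; tumor weight taken at end. 5 animals per group, mean ± SEM.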

B16-BL6 [7] = experiment: Antitumour activity against mouse B16-BL6 cells allografted in C57BL/6 mouse assessed as reduction in tumor mass at 3 mg/kg, ip administrated every other day relative to control; format: functional; method in brief: as §3
[8] = Toxicity in C57BL/6 mouse allografted with mouse B16-BL6 cells assessed as change in body weight at 3 to 7.5 mg/kg, ip administrated every other day; format: organism-based; settings: in vivo
Method in brief: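 Male six-week-old C57BL/6 mice were given BL6-B16 murine melanoma cells subcutaneously in the dorsolateral flank in PBS. Once tumours reached about 100 mm³, mice were randomised and dosed intraperitoneally every other day with 3.0 or 7.5 mg/kg in DMSO, or vehicle alone. Body weight change was followed; 5 animals per group, mean ± SEM.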

[9] = Metabolic stability in human liver microsomes assessed as parent compound decline at 10 uM incubated for 60 mins in presence of NADPH by HPLC analysis; format: ADME, Microsome; settings: read-out: Drug degradation
Method in brief: (§4)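 Compound (10 µM) was incubated 0 or 60 min at 37 °C with pooled HLMs (1 mg/mL), with or without 1 mM NADPH, or in buffer only (0.1 M KH2PO4 pH 7.4). Reactions were stopped with ice-cold acetonitrile. Remaining parent was measured by HPLC-fluorescence relative to 0 min; mean ± SD, n = 3.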

[10] = Selectivity ratio of GI50 for human PBL cells to GI50 for human Jurkat cells incubated for 72 hrs by MTT assay
Method in brief: (§5)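 Leukemia cells (CEM, DND-41, Jurkat) were grown in RPMI-1640 at 8×10³ cells/well and left 18 h. Donor PBL were gradient-separated, held overnight in RPMI-1640/10% FBS, and non-adherent cells set at 5×10^5 cells/mL without PHA (resting). Both were exposed 72 h to graded concentrations, read by MTT. The ratio is PBL GI50 over leukemia GI50.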

[11] = Metabolic stability in human liver microsomes assessed as parent compound decline at 10 uM incubated for 60 mins in absence of NADPH by HPLC analysis; format: ADME, Microsome; settings: read-out: Drug degradation; method in brief: as §4
[12] = Selectivity ratio of GI50 for human PBL cells to GI50 for human DND41 cells incubated for 72 hrs by MTT assay; method in brief: as §5
[13] = Selectivity ratio of GI50 for human PBL cells to GI50 for human CEM cells incubated for 72 hrs by MTT assay; format: functional; method in brief: as §5
[14] = Selectivity ratio of GI50 for PHA-stimulated human PBL cells to GI50 for human Jurkat cells incubated for 72 hrs by MTT assay
Method in brief: (§6)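 Leukemia cells (CEM, DND-41, Jurkat) were grown in RPMI-1640 at 8×10³ cells/well and left 18 h. Donor PBL were gradient-separated, held overnight, and non-adherent cells set at 5×10^5 cells/mL with 2.5 µg/mL PHA. Both were exposed 72 h at 37 °C to graded compound concentrations, read by MTT. The ratio is PBL GI50 over leukemia GI50.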

[15] = Selectivity ratio of GI50 for PHA-stimulated human PBL cells to GI50 for human DND41 cells incubated for 72 hrs by MTT assay; method in brief: as §6
[16] = Selectivity ratio of GI50 for PHA-stimulated human PBL cells to GI50 for human CEM cells incubated for 72 hrs by MTT assay; method in brief: as §6
B16-BL6 [17] = experiment: Antitumour activity against mouse B16-BL6 cells allografted in C57BL/6 mouse assessed as reduction in tumor mass at 30 mg/kg, ip administrated every other day relative to control; format: functional
Method in brief: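 Six-week-old male C57BL/6 mice received BL6-B16 murine melanoma cells subcutaneously in the dorsolateral flank, suspended in PBS. Once tumors reached about 100 mm³, the mice were randomised and dosed intraperitoneally every other day, with the drug dissolved in DMSO; controls received DMSO vehicle. Tumors were measured in two dimensions, V=(D x d²)/2, and weighed at the end. Five mice per group; mean ± SEM.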

GI50 (Jurkat): 32.4 nM | GI50 (HL-60): 15.1 nM | GI50 (RS4-11): 56 nM | GI50 (MCF7): 103 nM | GI50 (MDA-MB-231): 454 nM | GI50 (MDA-MB-468): 871 nM | GI50 (HeLa): 13.3 nM | GI50 (HT-29): 402 nM | GI50 (CCRF-CEM): 44 nM | IC50 (Tubulin): 380 nM | inhibition (Tubulin (Bos taurus)): 70% | GI50 (B16-BL6 [5]): 18 nM | metabolised at 1 h, 10 µM [9]: 20% | metabolised at 1 h, 10 µM [11]: 20%
SMILES: O=C(c1ccccc1)n1ccc2c3c(=O)cc(-c4cccc(F)c4)[nH]c3ccc21
GI50 [1]: 10.2 nM | GI50 at 72 h [2]: 45600 nM | GI50 at 72 h [3]: 17600 nM | GI50 [4]: 36 nM | inhibition in vivo at 7.5 mg/kg (B16-BL6 [6]): 58.4% | inhibition in vivo at 3 mg/kg (B16-BL6 [7]): 16.7% | Activity [8]: Non-Toxic | RatioGI50 [10]: 10000 - 30000 | RatioGI50 [12]: 10000 - 30000 | RatioGI50 [13]: 10000 - 30000 | RatioGI50 [14]: 10000 - 30000 | RatioGI50 [15]: 10000 - 30000 | RatioGI50 [16]: 10000 - 30000

SMILES: COc1ccc(/C=C\c2cc(OC)c(OC)c(OC)c2)cc1OP(=O)(O)O [FOSBRETABULIN DISODIUM]
inhibition in vivo at 30 mg/kg (B16-BL6 [17]): 31.3%
